Assay outcomes (PubChem BioAssay)
UCH37 inh: blocks the human deubiquitinase UCH37; Q9Y5K5; purified proteasome/UCH37, Ub-AMC cleavage fluorescence; inhibition, % (no concentration beside the values); 0.33% of 330,000 active;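 active = mean inhibition over replicate wells above about 20%, limit read from the data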
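Schedule: 30 min plus 25 min, room temperature / Material: human UCH37 within purified proteasomes / Technique: AMC fluorescence intensity at 355/460 nm / Buffer or medium: pH 7.4 Tris-HCl (50 mM) with ovalbumin, ATP-MgCl2, DTT / Controls: wells without proteasome as full block, compound-free enzyme plus substrate as uninhibited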
FGF22 binding: binders of recombinant human FGF22 by thermal shift. SYPRO orange fluorescence; percent of sucrose octasulfate shift, DMSO zero. Q9HCT0. 1.5% of 340,000 active. AID 651658. activity (Tm shift, normalised), % at 9.99 µM;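 active = mean Tm shift, scaled 0 neutral to 100 positive control, at about 1.3% or above, every replicate too, limit read from the data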
Target sequence (Q9HCT0 whole entry, looked up): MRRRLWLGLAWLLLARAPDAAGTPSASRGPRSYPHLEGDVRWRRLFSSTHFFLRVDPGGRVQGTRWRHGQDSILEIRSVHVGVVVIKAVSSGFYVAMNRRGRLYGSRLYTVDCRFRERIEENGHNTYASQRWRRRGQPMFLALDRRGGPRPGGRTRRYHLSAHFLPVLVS
NSD2 inh: inhibitors of human histone methyltransferase NSD2. O96028. NSD2 peptide methylation, AlphaScreen, 120 min. inhibition, % at 12.5 µM. 0.54% of 310,000 active; in the data active = inhibition above about 50%
SIRT5 block: inhibitors of human sirtuin-5 desuccinylase; inhibition, % at 15 µM; 1.1% of 330,000 active; AID 652115; Q9NXA8; Purified SirT5, succinyl-peptide AMC, trypsin-coupled fluorescence; in the data active = inhibition above about 15%
Target sequence (Q9NXA8 whole entry, looked up): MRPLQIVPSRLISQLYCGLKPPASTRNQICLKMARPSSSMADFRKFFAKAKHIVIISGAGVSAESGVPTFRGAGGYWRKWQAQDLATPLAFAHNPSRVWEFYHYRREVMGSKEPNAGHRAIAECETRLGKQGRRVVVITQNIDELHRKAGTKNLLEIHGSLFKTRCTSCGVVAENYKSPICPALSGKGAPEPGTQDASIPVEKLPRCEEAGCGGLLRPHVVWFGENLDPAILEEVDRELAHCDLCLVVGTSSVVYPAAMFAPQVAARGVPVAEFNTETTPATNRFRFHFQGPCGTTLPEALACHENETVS
Casp6 inh: inhibitors of human caspase-6 | P55212 | purified caspase-6, Z-VEID-R110 cleavage fluorescence | inhibition, % at 12.5 µM | 0.53% of 350,000 active | AID 686996;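 active = mean inhibition across replicates at least about 35%, with every replicate also reaching that limit, limit read from the data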
Target sequence (P55212 24-179 limits assumed): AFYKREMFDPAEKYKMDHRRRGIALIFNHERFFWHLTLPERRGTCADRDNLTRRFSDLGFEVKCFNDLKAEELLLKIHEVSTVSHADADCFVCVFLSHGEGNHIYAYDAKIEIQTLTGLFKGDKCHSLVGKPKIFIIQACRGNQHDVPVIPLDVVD
Target sequence (P55212 194-293 limits assumed): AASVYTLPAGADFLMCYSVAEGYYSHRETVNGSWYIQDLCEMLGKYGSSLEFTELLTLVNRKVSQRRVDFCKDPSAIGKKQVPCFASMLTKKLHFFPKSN
UCH37 confirm: confirmation of human UCH37 deubiquitinating enzyme inhibitors. AID 624100. Proteasome-bound UCH37, Ub-AMC cleavage fluorescence. 27% of 480 active. inhibition, % at 20 µM. shares compounds with UCH37 inh;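 active = average inhibition over replicates above about 50%, so the earlier screening hit is confirmed, limit read from the data; inactive = the rest, counted as false positives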;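 note: based on cleavage rate fitted by regression over a 30 min kinetic read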
Of the large screens only hits and unclear results are named; the others gave an inactive call (follow-up assays come after a bar, where shown). Most compounds without a hit are left out; they make up all but 2.6% or so of the library.

CC(=O)[C@H]1[C@@H]2C(=O)N(c3cccc(Cl)c3)C(=O)[C@@H]2[C@H]2c3ccccc3C=CN21	UCH37 inh 40 (no result: FGF22 binding, NSD2 inh, SIRT5 block, Casp6 inh) | UCH37 confirm inactive
COc1ccc(CN(C)C[C@@H]2Oc3ccc(NS(=O)(=O)c4ccccc4)cc3CC(=O)N([C@H](C)CO)C[C@H]2C)cc1	none (no result: UCH37 inh, NSD2 inh, Casp6 inh)
O=C(C[C@H]1C[C@@H]2c3cc(NC(=O)Nc4ccc(C(F)(F)F)cc4)ccc3O[C@@H]2[C@H](CO)O1)NCc1ccc2c(c1)OCO2	none (no result: UCH37 inh, NSD2 inh)
CCC(=O)Nc1ccc2c(c1)OC[C@H](C)N(C(=O)C1CCC1)C[C@H](C)[C@@H](OC)CN(C)C2=O	none (no result: UCH37 inh, NSD2 inh)
COc1ccc(C(=O)c2ccccc2)c2c(O)ccc(C(=O)c3ccccc3)c12	UCH37 inh 41 (no result: FGF22 binding, SIRT5 block, Casp6 inh) | UCH37 confirm inactive
CC1CCCN(C(=O)Nc2ccc(Br)cc2Cl)C1 (stereo not given)	none
Nc1cccc2nc3ccccc3cc12	none (no result: FGF22 binding, NSD2 inh, SIRT5 block, Casp6 inh)
CCn1c(CCc2ccccc2)n[nH]c1=S	none (no result: SIRT5 block)
COc1cc(/C=C(\NC(=O)c2ccccc2)C(=O)Nc2cccc(O)c2)c([N+](=O)[O-])cc1OC	UCH37 inh 51 (no result: FGF22 binding, SIRT5 block, Casp6 inh) | UCH37 confirm inactive
Cn1c(=O)c2ccccc2n(CC(=O)NCCC2=CCCCC2)c1=O	UCH37 inh 32 | UCH37 confirm inactive
CCC(=O)Nc1ccc2c(c1)C(=O)N(C)[C@@H]1CC[C@H](CC(=O)NCc3ccccc3Cl)O[C@@H]1CO2	none (no result: UCH37 inh, NSD2 inh)
Cc1cc(NC(=O)c2cccc(Cl)c2)n[nH]1	UCH37 inh 35 (no result: NSD2 inh, SIRT5 block) | UCH37 confirm inactive
CN(C)CCNS(=O)(=O)c1ccc2c3c(cccc13)C(=O)N2	none
Nc1cc(-c2cccc([N+](=O)[O-])c2)[nH]n1	UCH37 inh 39 | UCH37 confirm inactive
C[C@@H]1NC(=O)[C@H](CCC(N)=O)NC(=O)c2cc([N+](=O)[O-])cc(I)c2NCC[C@@H](C(N)=O)NC1=O	UCH37 inh 50 (no result: FGF22 binding, NSD2 inh, SIRT5 block, Casp6 inh) | UCH37 confirm inactive
N=C1/C(=C/c2ccc(-c3cccc(C(=O)O)c3)o2)C(=O)N=C2SC=C(c3ccccc3)N12	UCH37 inh 26 (no result: NSD2 inh) | UCH37 confirm 66
CCCN1C=CC(=CC=C(C#N)C#N)C=C1	UCH37 inh 38 | UCH37 confirm inactive
NS(=O)(=O)c1ccc(Nc2ccc([N+](=O)[O-])c3nonc23)cc1	UCH37 inh 26 (no result: FGF22 binding, NSD2 inh) | UCH37 confirm inactive
Cc1noc(C)c1NC(=O)N(C)C[C@H]1OCc2ccccc2-c2ccccc2C(=O)N([C@H](C)CO)C[C@@H]1C	none (no result: UCH37 inh, NSD2 inh, SIRT5 block)
COCC(=O)N1C[C@H](C)[C@@H](OC)CN(C)C(=O)c2ccc(NC(=O)NC(C)C)cc2OC[C@H]1C	none (no result: UCH37 inh, NSD2 inh)
Cn1cc(C=NNC(=O)C2COc3ccccc3O2)c2ccccc21 (stereo not given)	none (no result: FGF22 binding, NSD2 inh, SIRT5 block, Casp6 inh)
O=C(C[C@H]1C[C@H]2c3cc(NS(=O)(=O)c4ccccc4)ccc3O[C@H]2[C@H](CO)O1)NCC(F)(F)F	none (no result: UCH37 inh, NSD2 inh)
C=CCN1C=CC(=CC=C(C#N)C#N)C=C1	UCH37 inh 29 | UCH37 confirm inactive
Cc1ccc(S(=O)(=O)/N=C2\C=C(Nc3ccc(O)cc3)C(=O)c3ccccc32)cc1	UCH37 inh 48 (no result: FGF22 binding, SIRT5 block, Casp6 inh) | UCH37 confirm inactive
O=C(C[C@H]1C=C[C@@H](NC(=O)C2CC2)[C@@H](CO)O1)NC1CCC1	none (no result: UCH37 inh, NSD2 inh)
CC(C)c1ccc(NC(=O)C2CC(=O)N=C(N)S2)cc1 (stereo not given)	UCH37 inh 26 (no result: FGF22 binding, SIRT5 block, Casp6 inh) | UCH37 confirm 55
COc1ccc(CC(=O)NC(C)c2nnc(SCC(=O)c3ccc(OC)cc3)n2C)cc1 (stereo not given)	none
Cc1ccc(S(=O)(=O)N2c3ccccc3CC2C)cc1 (stereo not given)	none (no result: UCH37 inh, FGF22 binding)
O=C(CCN1C(=O)/C(=C/c2ccc(Cl)cc2)SC1=S)Nc1ccc(C(=O)O)cc1	none
COc1ccccc1NC(=O)COc1ccccc1C(=O)c1cnn(-c2ccccc2)c1	UCH37 inh 37 | UCH37 confirm inactive
O=C1N/C(=N\N=Cc2cccs2)SC1Cc1ccc(Cl)cc1Cl (stereo not given)	none (no result: FGF22 binding, NSD2 inh, SIRT5 block, Casp6 inh)
C=CCOc1ccc(C2/C(=C(/O)c3ccc(OC)cc3)C(=O)C(=O)N2CCN2CCNCC2)cc1 (stereo not given)	UCH37 inh 55 | UCH37 confirm inactive
COc1ccc(NC(=O)Nc2ccc3c(c2)C(=O)N([C@H](C)CO)C[C@H](C)[C@H](CN(C)Cc2ccc4c(c2)OCO4)O3)cc1	none (no result: UCH37 inh, NSD2 inh)
CC(=O)Nc1ccc(Sc2ccc([N+](=O)[O-])o2)cc1	UCH37 inh 28 | UCH37 confirm inactive
COc1ccc(/C=C/C(=O)O)cc1S(=O)(=O)N1CCCc2ccccc21	none
O=C(NC(=S)Nc1cccc2ncccc12)c1ccco1	none
CN1C(=O)c2cc(NC(=O)C3CCCCC3)ccc2OC[C@@H]2O[C@H](CC(=O)NCc3ccccc3F)CC[C@H]21	none (no result: UCH37 inh, NSD2 inh)
CCOc1ccc(C2/C(=C(/O)c3ccc(F)cc3)C(=O)C(=O)N2CCCN(C)C)cc1 (stereo not given)	UCH37 inh 35 (no result: FGF22 binding, NSD2 inh, SIRT5 block, Casp6 inh) | UCH37 confirm inactive
C#CCOCCOCCOCCNc1nc(N2CCN(C(=O)[C@H](CCCCN)n3cc(CN)nn3)CC2)nc(N2CCN(C(=O)[C@H](CCCCN)n3cc([C@@H](N)[C@H](C)CC)nn3)CC2)n1	UCH37 inh 36 (no result: NSD2 inh, SIRT5 block) | UCH37 confirm inactive
COc1ccc(Br)cc1C=NNc1ccc(S(=O)(=O)Nc2ccccc2C(=O)O)cc1[N+](=O)[O-]	none (no result: FGF22 binding, NSD2 inh, SIRT5 block, Casp6 inh)
CN1CCN(C(=O)C[C@@H]2CC[C@H]3[C@@H](COC[C@H](O)CN3C(=O)Nc3cc(Cl)cc(Cl)c3)O2)CC1	none (no result: UCH37 inh, NSD2 inh)
Cc1ccc2c(c1)CC1(CN2C)C(=O)OC2(CCCCC2)OC1=O	none (no result: FGF22 binding, SIRT5 block, Casp6 inh)
CC1=Nc2ccccc2/C1=C/c1sc(=S)n(-c2cccc(C(=O)O)c2)c1O	UCH37 inh 26, SIRT5 block 17 | UCH37 confirm 57
COc1cccc(-c2nc(CCl)cs2)c1	none
COc1ccc(Cl)cc1NC(=O)CN(C)CC(=O)Nc1ccc(Br)cc1	none (no result: NSD2 inh)
CCC(CNc1cc(OC)cc2cccnc12)NC1CCCCC1 (stereo not given)	UCH37 inh 37, NSD2 inh 80, Casp6 inh 71 | UCH37 confirm 54
CCc1cc[n+](C2=C([O-])c3ccccc3C(=O)/C2=N\S(=O)(=O)c2cccs2)cc1	UCH37 inh 57, NSD2 inh 82 | UCH37 confirm 62
CCOC(=O)C1=CC[C@@H](c2ccccc2Cl)N(S(=O)(=O)c2ccc(C)cc2)[C@H]1C(=O)OCC	UCH37 inh 38 (no result: NSD2 inh, SIRT5 block) | UCH37 confirm inactive
O=c1c(=Cc2ccc3c(c2)OCO3)sc2n1CCCN=2	none (no result: FGF22 binding, NSD2 inh, SIRT5 block, Casp6 inh)
